Results reported in ChEMBL document CHEMBL1146898, “Synthesis and immunostimulatory activity of 8-substituted amino 9-benzyladenines as potent Toll-like receptor 7 agonists” (Bioorg Med Chem Lett, 2006).
Calls of active or inactive are those of the source. The calls are words filed in the database; no cut-off is given here.

Assays:
PBMC [1] = assay: Induction of IFNalpha production in human PBMC at 1 uM; type: functional
Outline: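 Donor PBMC from blood bank isolated over Ficoll-Hypaque and kept in RPMI 1640 with 10% FBS, L-glutamine and penicillin/streptomycin. 10⁶ cells/well were stimulated with compound at single final concentration for 24 h (37 °C, 5% CO₂). Supernatant IFN-α was measured by Luminex multicytokine bead kit. Values are a composite across several healthy donors.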

PBMC [2] = assay: Induction of IFNalpha production in human PBMC; type: functional, cell-based
Outline: (§1)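 Ficoll-Hypaque-isolated human PBMC were held in RPMI 1640 with 10% FBS, L-glutamine and pen/strep, 10⁶ cells/well. They were treated for 24 h with a compound dilution series going down to 10 nM. Supernatant IFN-α was read by Luminex bead assay. Data are a composite of three donors. EC₅₀ came from non-linear regression curve fit.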

PBMC [3] = assay: Maximal IFNalpha production in human PBMC at 10 uM; type: functional; outline: as §1
Macrophage [4] = assay: Induction of TNFalpha production in macrophages of TLR7 knockout mouse; type: functional, cell-based
Macrophage [5] = assay: Induction of IL6 production in macrophages of TLR7 knockout mouse; type: functional, cell-based
Macrophage [6] = assay: Induction of IL12 production in macrophages of TLR7 knockout mouse; type: functional, cell-based

With `COCCOc1nc(N)c2nc(NCCN3CCOCC3)n(Cc3ccccc3)c2n1` the Activity (PBMC [1]) was 110.48 pg/mL, the EC50 (PBMC [2]) was 0.79 µM and the Activity (PBMC [3]) was 176 pg/mL. The Activity (Macrophage [4]) was “inactive”, the Activity (Macrophage [5]) was “inactive” and the Activity (Macrophage [6]) was “inactive”.
Work on `COCCOc1nc(N)c2nc(NCCCO)n(Cc3ccccc3)c2n1` yielded an Activity (PBMC [1]) of 113.18 pg/mL, an EC50 (PBMC [2]) of 3.2 µM and an Activity (PBMC [3]) of 206 pg/mL. For the same compound, the Activity (Macrophage [4]) was “inactive”, the Activity (Macrophage [5]) was “inactive” and the Activity (Macrophage [6]) was “inactive”.
Compound `CCCCNc1nc2c(N)nc(OCCOC)nc2n1Cc1ccccc1` has an Activity (PBMC [1]) of 0.73 pg/mL.
In the case of `COCCOc1nc(N)c2nc(NCCO)n(Cc3ccccc3)c2n1`, the Activity (PBMC [1]) is reported as 99.21 pg/mL, the EC50 (PBMC [2]) is reported as 5.33 µM and the Activity (PBMC [3]) is reported as 168 pg/mL. The Activity (Macrophage [4]) was “inactive”, the Activity (Macrophage [5]) was “inactive” and the Activity (Macrophage [6]) was “inactive”.
With `COCCOc1nc(N)c2nc(NCCc3ccccc3)n(Cc3ccccc3)c2n1` the Activity (PBMC [1]) was 1.33 pg/mL.
With `COCCOc1nc(N)c2[nH]c(=O)n(Cc3ccccc3)c2n1` the Activity (PBMC [1]) was 418 pg/mL, the EC50 (PBMC [2]) was 0.14 µM and the Activity (PBMC [3]) was 220 pg/mL.
`COCCOc1nc(N)c2nc(N3CCOCC3)n(Cc3ccccc3)c2n1` gave an Activity (PBMC [1]) of 0.41 pg/mL.
`COCCOc1nc(N)c2nc(N)n(Cc3ccccc3)c2n1` gave an EC50 (PBMC [2]) greater than 10 µM and an Activity (PBMC [3]) of 132 pg/mL.
Compound `CCOC(=O)Nc1nc2c(N)nc(OCCOC)nc2n1Cc1ccccc1` has an Activity (PBMC [1]) of 1.03 pg/mL.
In the case of `COCCOc1nc(N)c2nc(N(CCO)CCO)n(Cc3ccccc3)c2n1`, the Activity (PBMC [1]) is reported as 0.82 pg/mL.
Work on `COCCOc1nc(N)c2nc(NN)n(Cc3ccccc3)c2n1` yielded an Activity (PBMC [1]) of 0.21 pg/mL.
Compound `CCNc1nc2c(N)nc(OCCOC)nc2n1Cc1ccccc1` has an Activity (PBMC [1]) of 80.3 pg/mL, an EC50 (PBMC [2]) of 4.42 µM and an Activity (PBMC [3]) of 141 pg/mL. The Activity (Macrophage [4]) was “inactive”, the Activity (Macrophage [5]) was “inactive” and the Activity (Macrophage [6]) was “inactive”.
Work on `CCCNc1nc2c(N)nc(OCCOC)nc2n1Cc1ccccc1` yielded an Activity (PBMC [1]) of 8.8 pg/mL.
